Source: PubChem (Sanford-Burnham Center for Chemical Genomics)
tim23-1 inh: inhibits growth of tim23-1 mutant yeast | S. cerevisiae tim23-1 growth, BacTiter-Glo luminescence, 24 h | inhibition, % at 20 µM | 330,000 tested, 1.3% active | AID 463212;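 active = growth inhibition of the mutant yeast at or above 50%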;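 note: temperature-sensitive mutant grown at 25 °C; plate controls were DMSO-treated mutant yeast for no effect and medium wells lacking yeast for full effect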
CHOP UPR activ: activators of apoptotic arm of unfolded protein response (CHOP); CHO-CHOP luciferase reporter, UPR activation, luminescence; percent of tunicamycin response over DMSO baseline; activation, % at 10 µM; 330,000 tested, 0.34% active; AID 449763;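 active = at 10 µM dose, activation of 40% or more, normalized to positive control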;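 note: 100% = tunicamycin at 10 µg/mL and 0% = DMSO alone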
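System: CHO-CHOP luciferase reporter cell line | Buffer or medium: F12 medium containing 10% fetal bovine serum | Doses: One dose, 10 µM in 0.5% DMSO | Times: 6 h compound exposure at 37 °C after overnight seeding | Signal: Luciferase luminescence | Read-out: % activation vs tunicamycin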
UPR XBP1 act: adaptive UPR (XBP1) activation. CHO-XBP1 luciferase reporter, IRE1-XBP1 UPR activation, luminescence; percent of tunicamycin response, DMSO as zero. activation, % at 20 µM. 330,000 tested, 0.33% active. AID 463104;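 active = versus positive control, 20 µM dose yields 30% or more activation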;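 note: 100% = tunicamycin at 10 µg/mL and 0% = DMSO only wells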
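assay system = CHO-XBP1 luciferase reporter cells | amount = 1000 cells/well | buffer or medium = F12 plus 10% FBS | compound dosing = single point, 20 µM final compound, 1% DMSO | incubation = 16-18 h cell attachment at 37 °C, then 6 h compound exposure | detection = Steady-Glo luminescence read | controls = tunicamycin 10 µg/mL and vehicle-only wells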
TIM10 inh: inhibits growth of TIM10 yeast strain; S. cerevisiae TIM10 strain growth, BacTiter-Glo luminescence, 24 h; inhibition, % at 10 µM; 330,000 tested, 1.4% active;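 active = inhibition of 40% or more at the single tested concentration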;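 note: wild-type TIM10 isogenic control strain grown at permissive 25 °C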
tim10-1 inh: inhibits growth of tim10-1 mutant yeast. S. cerevisiae tim10-1 ts strain growth, BacTiter-Glo, 24 h. inhibition, % at 20 µM. 330,000 tested, 2.2% active;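 active = inhibition of at least 40%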;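 note: mutant grown at 25 °C; 0% = DMSO wells with yeast and 100% = wells holding no yeast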
tim10-1 conf: confirmation of tim10-1 mutant yeast growth inhibitors; shares compounds with tim10-1 inh; S. cerevisiae tim10-1 ts strain growth, BacTiter-Glo, 24 h; inhibition, % at 20 µM; 7,400 tested, 56% active; AID 463213;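 active = inhibition of yeast growth at or above a set limit in either of two repeat tests at 20 µM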;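 note: tim10-1 mutant grown at permissive 25 °C to find synthetic lethal compounds; 0% = DMSO yeast wells and 100% = medium wells without yeast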
* marks the source's active call; other numbers are inactive results; x = not tested or not shown. A selection: hits, their analogues and other compounds. The true share with any hit is near 3.9%.

SMILES	tim23-1 inh	CHOP UPR activ	UPR XBP1 act	TIM10 inh	tim10-1 inh	tim10-1 conf
Cc1cc(C)n(C(C)CC(=O)Nc2ccc3c(c2)OCCO3)n1 (configuration not stated)	-9	-2	-8	5	5	x
CCc1cc2c(NCc3ccccc3)nc(C)nc2s1	43	1	-7	24	48*	24
COc1cccc(C(C(=O)NC2CCCC2)N(CC2CCCO2)C(=O)Cc2cccs2)c1 (configuration not stated)	12	-1	-3	14	45*	21
CCc1nc(N2CCCCC2C)c2oc3ccccc3c2n1 (configuration not stated)	46	-1	4	25	48*	20
Cc1ccc(S(=O)(=O)CCC(=O)N(CCCN2CCOCC2)c2nc3ccccc3s2)cc1	18	21	-8	35	42*	42*
COc1ccc2[nH]c3c(N4CCC(O)(c5cccc(C(F)(F)F)c5)CC4)ncnc3c2c1	3	6	9	9	42*	16
CC1CCc2c(sc3ncnc(NCCCOC(C)C)c23)C1 (configuration not stated)	43	2	-2	13	40	10
CNc1ccccc1C(C)(C)c1cn(-c2ccc([N+](=O)[O-])cc2)nn1	26	-2	1	5	-1	x
CCc1ccc(-c2nc3ccc(Br)cc3c(C(=O)O)c2C)s1	8	-1	-1	-8	13	x
O=C(NCc1ccccc1)c1nc(S(=O)(=O)Cc2ccccc2)ncc1Cl	42	105*	-11	31	52*	9
Cc1cc(C)n(-c2nnc(NC34CC5CC(CC(C5)C3)C4)nn2)n1	47	5	3	29	57*	42*
O=C(C1CC1)N1CCc2cc(Br)cc(S(=O)(=O)N3CCN(c4ccccn4)CC3)c21	28	1	-1	10	44*	37*
OC(COc1ccc(Cl)cc1)CN1CCN(c2ccccn2)CC1 (configuration not stated)	5	2	1	-33	-23	x
Clc1cccc(/C=N/Nc2ncnc3ccccc23)c1	35	3	3	39	40*	18
O=C(Nc1cc(Cl)ccc1N1CCOCC1)C1=COCCO1	21	-1	-4	-1	23	x
COc1ccccc1C(=O)NC1CC(C)(C)NC(C)(C)C1	10	5	-3	4	1	x
O=C(NNC(=S)Nc1cccc(C(F)(F)F)c1)c1ccc(Cl)cc1Cl	40	3	0	17	52*	46*
O=C(Nc1cccc(S(=O)(=O)N2CCOCC2)c1)C1=NN(c2ccccc2)C(=O)CC1	21	-1	-1	5	-1	x
O=C(COc1cc2oc(=O)c3c(c2cc1Cl)CCC3)NCc1ccccn1	20	2	1	13	19	x
S=c1[nH]nc(COc2ccccc2)n1/N=C/c1cccs1	43	-1	1	33	42*	13
N#CC(NC(=O)OCc1ccccc1)c1ccccc1 (configuration not stated)	15	0	1	10	14	x
CC1CCCCN1C(=O)C(=O)c1cn(CC(=O)N2CCCCCC2)c2ccccc12 (configuration not stated)	-3	1	1	6	-26	x
CCCC(=O)Nc1ccc(NC(=O)C23CC4CC(CC(C4)C2)C3)cn1	40	-2	-1	30	44*	33*
c1ccc2nc(-c3ccc(N4CCOCC4)cc3)ccc2c1	11	-9	-7	8	32	x
Cc1ccc2oc(-c3cccc(N)c3)nc2c1	13	-2	-7	1	13	x
SMILES	tim23-1 inh	CHOP UPR activ	UPR XBP1 act	TIM10 inh	tim10-1 inh	tim10-1 conf
CC(C)c1ccc(S(=O)(=O)N2CCN(CC(=O)Nc3ccc4c(c3)OCO4)CC2)cc1	35	0	-5	20	52*	40*
Cc1noc(C)c1CNCc1ccccc1	21	1	-1	6	42*	7
COc1ccc(CNC(=O)c2nc(S(=O)(=O)Cc3ccccc3)ncc2Cl)cc1	42	164*	-8	29	59*	31*
COc1cc(C2Nc3cccc4cccc(c34)N2)ccc1OC(C)=O	29	6	4	37	41*	39*
CC(=O)Cc1cc(O)c2ccccc2c1OC(=O)c1ccccc1	48	-1	-3	27	43*	38*
COc1ccc(-c2cn3cccnc3n2)cc1NC(=O)C(C)Oc1ccccc1 (configuration not stated)	49	-1	-1	1	46*	7
COCCCNC(=O)c1ccccc1Oc1ccccc1	3	2	-1	12	4	x
O=C(Nc1nc2ccccc2[nH]1)c1ccccc1F	50	-10	-5	33	46*	30
Cc1ccc(Cl)c(OC(=O)C2CSC3(C)CCC(=O)N23)c1 (configuration not stated)	40	4	5	27	40*	27
Cc1ccc(O)c(C2=Nc3ccccc3N=C(c3cccs3)C2)c1	7	3	0	12	11	x
O=C1NC(=O)/C(=C/c2ccccc2OCc2ccccc2)S1	20	0	-1	40	46*	37*
O=C(N/N=C/c1cc([N+](=O)[O-])ccc1O)c1cccc2ccccc12	19	-1	-1	-3	32	x
CC(=O)N1c2ccc(S(=O)(=O)N3CCCC(C(=O)Nc4ccc(F)cc4)C3)cc2CC1C (configuration not stated)	12	0	-3	-5	7	x
O=C(NC1CCCC1)c1sc(=S)n2c1[nH]c(=O)c1ccccc12	23	0	0	24	47*	26
COc1cccc(C(=O)NCC(=O)OCC(=O)NC2CCCCC2)c1	-5	-1	2	-6	-6	x
Nc1cc(Cl)ccc1C(=O)OCC(=O)NCc1cccs1	8	1	1	1	-21	x
O=C(N/N=C/c1ccc([N+](=O)[O-])o1)c1cc(-c2cccc(Br)c2)nc2ccccc12	31	14	3	34	44*	25
Cc1ccc(CNC(=O)c2ccc(F)c(S(=O)(=O)N3CCOCC3)c2)cc1	15	0	-3	20	14	x
OC(COc1ccccc1)Cn1c2ccccc2c2ccccc21 (configuration not stated)	26	1	-3	31	42*	51*
COc1cccc(/C=N/n2c(C)nc3ccccc32)c1OC	48	2	8	39	44*	31
Cc1ccc(C(=O)N/C(=C/c2ccc(Cl)cc2)C(=O)N2CCOCC2)cc1	33	-1	3	2	28	x
Cc1ccc(C(=O)c2c3ccccc3[n+]([O-])n2CCC(N)=O)cc1	-14	3	0	0	-5	x
